These results are taken from article PMC9893515 (Bioorganic chemistry, 2021).

Broadly, the IC50 is the concentration at which inhibition is half-maximal.

The target in one assay is T1, recombinant human TDP2 (Homo sapiens, UniProt O95551).
T1 sequence (O95551 1-362): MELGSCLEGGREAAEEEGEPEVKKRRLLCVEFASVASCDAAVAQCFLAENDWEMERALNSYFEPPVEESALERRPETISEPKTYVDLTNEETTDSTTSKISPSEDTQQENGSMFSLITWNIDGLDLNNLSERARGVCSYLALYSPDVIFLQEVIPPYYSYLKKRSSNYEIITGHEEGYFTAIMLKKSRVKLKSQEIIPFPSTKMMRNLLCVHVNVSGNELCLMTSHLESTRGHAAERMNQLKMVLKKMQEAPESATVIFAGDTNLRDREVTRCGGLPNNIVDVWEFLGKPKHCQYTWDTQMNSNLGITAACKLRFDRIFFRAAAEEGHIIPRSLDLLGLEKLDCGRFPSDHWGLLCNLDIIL
In words: Recombinant TDP2 assay. It counts as biochemical.
Settings: not given
The gist of the method: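 Human recombinant TDP2 (25 pM) with 1 nM 18-mer 5'-phosphotyrosyl ssDNA, 3'-α32P-cordycepin-labelled. Reaction ran 15 min at room temperature in Tris-HCl pH 7.5, KCl, MgCl2, EDTA, DTT, BSA and Tween 20. Stopped with formamide loading buffer, then 16% denaturing PAGE and phosphorimaging densitometry of product. […] IC50 is 50% enzyme inhibition.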
As to `CCOC(=O)c1c(C)oc2c1C(=O)c1nc(N3CCN(C)CC3)ccc1C2=O` [Compound 25, Ethyl-2-methyl-6-(4-methylpiperazin-1-yl)-4,9-dioxo-4,9-dihydrofuro[2,3-g]quinoline-3-carboxylate], the 50% inhibitory concentration (IC50) is > 111 µM.
Same read-out and setting: to `C#CCN(C)c1ccc2c(n1)C(=O)c1c(oc(C)c1C(=O)OCC)C2=O` [Compound 26, Ethyl-2-methyl-6-(methyl(prop-2-yn-1-yl)amino)-4,9-dioxo-4,9-dihydrofuro[2,3-g]quinoline-3-carboxylate] belongs > 111 µM; to `CCOC(=O)c1c(CN2CCOCC2)oc2c1C(=O)c1ncccc1C2=O` [Compound 46, Ethyl 2-(morpholinomethyl)-4,9-dioxo-4,9-dihydrofuro[2,3-g]quinoline-3-ca rboxylate], 22 ± 6.4 µM.
Still for that read-out and setting: for `CCOC(=O)c1c(C=O)oc2c1C(=O)c1ncccc1C2=O` [Compound 49, Ethyl-2-formyl-4,9-dioxo-4,9-dihydrofuro[2,3-g]quinoline-3-carboxylate] the value was 5.2 ± 4.1 µM.
As for `CCOC(=O)c1ccnc2c1C(=O)c1oc(C)c(C(=O)OCC)c1C2=O` [Compound 35, Diethyl-2-methyl-4,9-dioxo-4,9-dihydrofuro[2,3-g]quinoline-3,8-dicarboxylate], the IC50 was 69 ± 3.1 µM.
Still for that read-out and setting: for `N#CCCOC(=O)c1noc2c1C(=O)c1cccnc1C2=O` [Compound 60, 2-Cyanoethyl 4,9-dioxo-4,9-dihydroisoxazolo[4,5-g]quinoline-3-carboxylate] the value was 10 ± 1.48 µM; for `N#Cc1ccc(OCc2noc3c2C(=O)c2cccnc2C3=O)cc1F` [Compound 69, 4-((4,9-Dioxo-4,9-dihydroisoxazolo[4,5-g]quinolin-3-yl)methoxy)-2-fluorobenzonitrile], 0.96 ± 0.2 µM.
In the case of `CC(C)(C)OC(=O)c1noc2c1C(=O)c1cccnc1C2=O` [Compound 55, Tert-butyl 4,9-dioxo-4,9-dihydroisoxazolo[4,5-g]quinoline-3-carboxylate], the concentration for half-maximal inhibition (IC50) was determined as 3.3 ± 0.65 µM.
Take `CCOC(=O)c1c(-c2ccccc2)oc2c1C(=O)c1ncccc1C2=O` [Compound 41, Ethyl 4,9-dioxo-2-phenyl-4,9-dihydrofuro[2,3-g]quinoline-3-carboxylate]: the IC50 worked out at 28 ± 6.4 µM.
For `O=C(OCCc1cccc(F)c1)c1noc2c1C(=O)c1cccnc1C2=O` [Compound 61, 3-Fluorophenethyl 4,9-dioxo-4,9-dihydroisoxazolo[4,5-g]quinoline-3-carboxylate], the concentration for half-maximal inhibition (IC50) amounted to 8.7 ± 0.54 µM.
For `CCOC(=O)c1c(C)oc2c1C(=O)c1nc(N3CCCCC3)ccc1C2=O` [Compound 24, Ethyl-2-methyl-4,9-dioxo-6-(piperidin-1-yl)-4,9-dihydrofuro[2,3-g]quinoline-3-carboxylate], the IC50 came to 44 ± 2 µM.
The same measure, in the same setting: for `CCOC(=O)c1c(CBr)oc2c1C(=O)c1ncccc1C2=O` [Compound 43, Ethyl 2-(bromomethyl)-4,9-dioxo-4,9-dihydrofuro[2,3-g]quinoline-3-carboxylate] the value was 21 ± 5.5 µM.
For the molecule `O=C(OCCc1ccc(Cl)cc1)c1noc2c1C(=O)c1ncccc1C2=O` [Compound 56, 4-chlorophenethyl 4,9-dioxo-4,9-dihydroisoxazolo[5,4-g]quinoline-3-carboxylate], the IC50 came out at 15 ± 1.3 µM.
On to `CCOC(=O)c1c(CN2CCN(C(C)=O)CC2)oc2c1C(=O)c1ncccc1C2=O` [Compound 45, Ethyl 2-((4-acetylpiperazin-1-yl)methyl)-4,9-dioxo-4,9-dihydrofuro[2,3-g]qui noline-3-carboxylate], for which the half-inhibitory concentration (IC50) was determined as 31 ± 4.2 µM.
Turning to `CCOC(=O)c1c(C)oc2c1C(=O)c1ccccc1C2=O` [Compound 11, Ethyl 2-methyl-4,9-dioxo-4,9-dihydronaphtho[2,3-b]furan-3-carboxylate], the IC50 was > 111 µM.
The same measure, in the same setting: to `N#Cc1ccc(-c2noc3c2C(=O)c2cccnc2C3=O)c(F)c1` [Compound 71, 4-(4,9-Dioxo-4,9-dihydroisoxazolo[4,5-g]quinolin-3-yl)-3-fluorobenzonitrile] belongs 0.74 ± 0.25 µM; to `CCOC(=O)c1c(C)oc2c1C(=O)c1ccc(N3CCCCC3)nc1C2=O` [Compound 31, Ethyl-2-methyl-4,9-dioxo-7-(piperidin-1-yl)-4,9-dihydrofuro[3,2-g]quinoline-3-carboxylate], > 111 µM.
Still for that read-out and setting: for `CCOC(=O)c1c(C)oc2c1C(=O)c1nc(Cl)ccc1C2=O` [Compound 19, Ethyl-6-chloro-2-methyl-4,9-dioxo-4,9-dihydrofuro[2,3-g]quinoline-3-carboxylate] the value was 94 ± 29 µM; for `CCOC(=O)c1c(C)oc2c1C(=O)c1nccnc1C2=O` [Compound 14, Ethyl 7-methyl-5,9-dioxo-5,9-dihydrofuro[2,3-g]quinoxaline-8-carboxylate], 61 ± 43 µM.
The same measure, in the same setting: to `CCOC(=O)c1c(C)oc2c1C(=O)c1cnccc1C2=O` [Compound 12, Ethyl 2-methyl-4,9-dioxo-4,9-dihydrofuro[2,3-g]isoquinoline-3-carboxylate] belongs 32 ± 3.2 µM; to `CCOC(=O)c1c(C)oc2c1C(=O)c1ccc(C)nc1C2=O` [Compound 22, Ethyl-2,7-dimethyl-4,9-dioxo-4,9-dihydrofuro[3,2-g]quinoline-3-Carboxylate], > 111 µM.
Take `CCOC(=O)c1c(C)oc2c1C(=O)c1nc(-c3ccco3)ccc1C2=O` [Compound 28, Ethyl-6-(furan-2-yl)-2-methyl-4,9-dioxo-4,9-dihydrofuro[2,3-g]quinoline-3-carboxylate]: the IC50 was > 111 µM.
Consider `CCOC(=O)c1c(C)oc2c1C(=O)c1nc(C)ccc1C2=O` [Compound 21, Ethyl-2,6-dimethyl-4,9-dioxo-4,9-dihydrofuro[2,3-g]quinoline-3-carboxylate], for which the IC50 came out at 21 ± 5.5 µM.
On the same count and under the same terms, for `CCOC(=O)c1c(-c2ccccc2)oc2c1C(=O)c1cccnc1C2=O` [Compound 42, Ethyl 4,9-dioxo-2-phenyl-4,9-dihydrofuro[3,2-g]quinoline-3-carboxylate] the value was 47 ± 24 µM; for `CCOC(=O)c1c(CN2CCSCC2)oc2c1C(=O)c1ncccc1C2=O` [Compound 47, Ethyl 4,9-dioxo-2-(thiomorpholinomethyl)-4,9-dihydrofuro[2,3-g]quinoline3-carboxylate], 31 ± 6.4 µM.
Still for that read-out and setting: for `CCOC(=O)c1c(C)oc2c1C(=O)c1nccc(CC)c1C2=O` [Compound 36, Ethyl-8-ethyl-2-methyl-4,9-dioxo-4,9-dihydrofuro[2,3-g]quinoline-3-carboxylate] the value was 28 ± 1.3 µM; for `CCOC(=O)c1noc2c1C(=O)c1cnccc1C2=O` [Compound 50, Ethyl-4,9-dioxo-4,9-dihydroisoxazolo[5,4-g]isoquinoline-3-carboxylate], 5.4 ± 0.8 µM.
Regarding `O=C1c2ncccc2C(=O)c2c(COc3ccccc3)noc21` [Compound 65, 3-(Phenoxymethyl) isoxazolo[4,5-g]quinoline-4,9-dione], the IC50 turned out to be 0.82 ± 0.28 µM.
In the case of `CS(=O)(=O)c1ccc(OCc2noc3c2C(=O)c2cccnc2C3=O)cc1` [Compound 67, 3-((4-(Methylsulfonyl)phenoxy)methyl)isoxazolo[4,5-g]quinoline-4,9-dione], the 50% inhibitory concentration (IC50) came to 0.99 ± 0.13 µM.
As for `CCOC(=O)c1c(C)oc2c1C(=O)c1nc(-c3ccc(OC)cc3)ccc1C2=O` [Compound 27, Ethyl6-(4-methoxyphenyl)-2-methyl-4,9-dioxo-4,9-dihydrofuro[2,3-g]quinoline-3-carboxylate], the half-inhibitory concentration (IC50) is > 111 µM.
Still for that read-out and setting: to `CCOC(=O)c1c(C(C)C)oc2c1C(=O)c1ncccc1C2=O` [Compound 39, Ethyl 2-isopropyl-4,9-dioxo-4,9-dihydrofuro[2,3-g]quinoline-3-carboxylate] belongs 25 ± 7.7 µM; to `CCOC(=O)c1c(C)oc2c1C(=O)c1ccc(Cl)nc1C2=O` [Compound 20, Ethyl-7-chloro-2-methyl-4,9-dioxo-4,9-dihydrofuro[3,2-g]quinoline-3-carboxylate], > 111 µM.
For the molecule `CC(C)(C)OC(=O)c1noc2c1C(=O)c1ncccc1C2=O` [Compound 54, Tert-butyl 4,9-dioxo-4,9-dihydroisoxazolo[5,4-g]quinoline-3-carboxylate], the half-inhibitory concentration (IC50) was determined as 3.1 ± 0.43 µM.
Regarding `CCOC(=O)c1c(C)oc2c1C(=O)c1nccc(-c3ccccc3[N+](=O)[O-])c1C2=O` [Compound 34, Ethyl-2-methyl-8-(2-nitrophenyl)-4,9-dioxo-4,9-dihydrofuro[2,3-g]quinoline-3-carboxylate], the IC50 is > 111 µM.
Consider `CCOC(=O)c1c(C(C)C)oc2c1C(=O)c1cccnc1C2=O` [Compound 40, Ethyl 2-isopropyl-4,9-dioxo-4,9-dihydrofuro[3,2-g]quinoline-3-carboxylate], for which the half-maximal inhibitory concentration (IC50) was > 111 µM.

The assay is the same for the next values; noted with them: read-out: TDP2 inhibitory activity IC50; mean ± SD from at least three independent experiments; recombinant TDP2.
In the case of “Ethyl 2-isopropyl-4,9-dioxo-4,9-dihydrofuro[3,2-g]quinoline-3-carboxylate [Compound 38]”, the IC50 was > 111 µM.
With `O=C1c2ncccc2C(=O)c2c(COc3ccccc3Cl)noc21` [Compound 66, 3-((2-Chlorophenoxy)methyl)isoxazolo[4,5-g]quinoline-4,9-dione], the IC50 turned out to be 0.94 ± 0.24 µM.
Consider `CCOC(=O)c1noc2c1C(=O)c1nccnc1C2=O` [Compound 52, Ethyl-4,9-dioxo-4,9-dihydroisoxazolo[4,5-g]quinoxaline-3-carboxylate], for which the concentration for half-maximal inhibition (IC50) came to 9.3 ± 2.7 µM.
“Ethyl 2-isopropyl-4,9-dioxo-4,9-dihydrofuro[2,3-g]quinoline-3-carboxylate [Compound 37]”: the half-maximal inhibitory concentration (IC50) was found to be 37 ± 2 µM.
